PREPL inh: PREPL enzyme inhibitors, primary screen, biochemical, fluorescence polarization | Prolyl endopeptidase-like (Homo sapiens), Q4J6C6 | recombinant PREPL, fluorescence polarization activity-based probe | inhibition, % at 5.96 µM | hit rate 0.68% among 320,000 | AID 2751, 2010; in the data active = inhibition above about 43%;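 also: 0% = enzyme with DMSO and 100% = wells lacking enzyme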
Target sequence (Q4J6C6 whole entry, looked up): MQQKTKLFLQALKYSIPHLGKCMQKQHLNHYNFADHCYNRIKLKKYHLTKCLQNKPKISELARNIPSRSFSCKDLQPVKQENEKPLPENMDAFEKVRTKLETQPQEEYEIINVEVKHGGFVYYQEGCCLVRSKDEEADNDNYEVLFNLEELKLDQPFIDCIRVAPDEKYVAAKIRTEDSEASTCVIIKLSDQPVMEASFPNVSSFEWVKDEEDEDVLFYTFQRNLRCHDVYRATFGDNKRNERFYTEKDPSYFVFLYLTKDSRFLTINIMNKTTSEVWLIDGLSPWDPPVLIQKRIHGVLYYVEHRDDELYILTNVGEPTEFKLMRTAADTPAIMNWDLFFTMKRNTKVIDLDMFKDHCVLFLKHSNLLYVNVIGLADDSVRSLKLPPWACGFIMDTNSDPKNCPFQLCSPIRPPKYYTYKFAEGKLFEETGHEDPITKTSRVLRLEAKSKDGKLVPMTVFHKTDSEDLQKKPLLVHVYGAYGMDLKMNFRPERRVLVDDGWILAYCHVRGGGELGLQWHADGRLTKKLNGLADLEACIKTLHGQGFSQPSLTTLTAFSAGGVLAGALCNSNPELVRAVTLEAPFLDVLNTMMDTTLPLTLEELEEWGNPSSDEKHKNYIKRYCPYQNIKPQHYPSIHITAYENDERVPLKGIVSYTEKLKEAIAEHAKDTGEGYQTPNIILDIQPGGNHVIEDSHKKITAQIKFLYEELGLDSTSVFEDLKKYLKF
PAFAH2 inh: PAFAH2 enzyme inhibitors, primary screen, biochemical, fluorescence polarization, human | Platelet-activating factor acetylhydrolase 2, cytoplasmic (Homo sapiens), Q99487 | recombinant PAFAH2, FP-rhodamine activity probe | inhibition, % at 3.39 µM | hit rate 0.99% among 340,000 | AID 492956, 2010;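 active = inhibition above the mean over all tested compounds plus 3 SD, cut at about 30% in these data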;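 also: inhibitors block probe labeling of enzyme so polarization drops; 0% = enzyme with DMSO and 100% = wells lacking PAFAH2 protein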
pPAFAH FP inh: pPAFAH enzyme inhibitors, primary screen, biochemical, fluorescence polarization, human | Platelet-activating factor acetylhydrolase (Homo sapiens), Q13093 | recombinant pPAFAH, FP-rhodamine probe fluorescence polarization | inhibition, % at 3.39 µM | hit rate 1.5% among 330,000 | AID 463082, 2010;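 active = inhibition above the mean inhibition across the screen plus 3 SD, cut at about 25% in these data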;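 also: inhibitors block binding of the rhodamine activity-based probe so polarization drops; 0% = enzyme with DMSO and 100% = wells lacking pPAFAH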
Apaf1 inhib: inhibitors of human Apaf-1 apoptosome, primary screen, biochemical, DEVD-Rh110 fluorescence, uHTS. hit rate 0.71% among 330,000. reconstituted apoptosome caspase-3 activity. inhibition, % at 20 µM. AID 489030, 2010; active = inhibition of at least 40% at 20 µM;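 also: plate controls were DMSO wells for no effect and DEVD-CHO caspase inhibitor wells for full effect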
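Material: cell-free apoptosome with Apaf-1, procaspase-3 and caspase-9; Buffer or medium: Hepes pH 7.5 with detergent and BSA; Reagent: cytochrome c trigger plus (Z-DEVD)2-Rh110 caspase-3 substrate; Times: compound with Apaf-1, dATP, procaspase-3 30 min, then 50 min reaction, room temperature; Technique: Rh110 fluorescence intensity.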
PAFAH1B3 FP inh: PAFAH1B3 enzyme inhibitors, primary screen, biochemical, fluorescence polarization, human; recombinant PAFAH1B3, FP-rhodamine probe; inhibition, % at 3.39 µM; hit rate 0.28% among 340,000;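 active = inhibition above the screen-wide average of all tested compounds plus 3 SD, cut at about 25% in these data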;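 also: 0% = enzyme with DMSO only and 100% = wells lacking PAFAH1B3 protein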
PAFAH1B2 inh: PAFAH1B2 enzyme inhibitors, primary screen, biochemical, fluorescence polarization, human; Platelet-activating factor acetylhydrolase IB subunit alpha2 (Homo sapiens), P68402; recombinant PAFAH1B2, FP-rhodamine activity probe; inhibition, % at 3.39 µM; hit rate 1.2% among 340,000;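 active = inhibition above the mean of all tested compounds plus 3 SD, cut at about 24% in these data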;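 also: 0% = enzyme with DMSO and 100% = wells lacking PAFAH1B2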
* hit, by the source's call; / = no result given. Most compounds without a hit are left out; they make up all but 3.5% or so of the library.

SMILES	PREPL inh	PAFAH2 inh	pPAFAH FP inh	Apaf1 inhib	PAFAH1B3 FP inh	PAFAH1B2 inh
COc1ccc(C/C(=N\OC(C)=O)c2ccc(OC)cc2)cc1	-4	2	2	4	1	30*
Cc1cccc(-n2nc3c(c2NC(=O)c2ccco2)CSC3)c1C	-7	10	31*	2	1	-6
CC1(C)NC(=O)N(CC(=O)N2CCC(Cc3ccccc3)CC2)C1=O	8	-1	5	1	-1	-1
COC(=O)c1ccc(CSc2nc3ccc(Cl)cc3[nH]2)o1	3	9	14	1	3	13
Cc1ccc(C(=O)N2CCCC(CCC(=O)N3CCN(c4ccccn4)CC3)C2)cn1 (centres undefined)	5	4	7	2	15	8
COc1cc(O)sc1C=Nc1ccc(Cl)cc1Cl	7	2	3	-16	-4	0
CC(=O)c1ccc(OCC(=O)N2CCN(S(=O)(=O)c3ccc(C)cc3C)CC2)cc1	2	0	32*	4	15	6
CCCCn1c(SCC(=O)Nc2oc(C)c3c(C)n[nH]c(=O)c23)nc2cc(S(N)(=O)=O)ccc21	5	6	-3	1	11	1
O=C1CCCC/C1=C/NCc1ccc(F)cc1	-1	5	-1	3	6	1
O=C(O)CSc1cc(NS(=O)(=O)c2ccc(Cl)cc2)c2ccccc2c1O	8	36*	12	/	52*	51*
O=C1C(Nc2ccc(O)cc2)=C/C(=N/S(=O)(=O)c2cccs2)c2ccccc21	/	35*	/	/	64*	29*
O=C(CCNS(=O)(=O)c1ccccc1)OCc1nnc(-c2ccccc2)o1	-5	2	30*	12	3	2
COc1cccc(-c2csc(N3CCN(CC(=O)Nc4ccc5c(c4)OCO5)CC3)n2)c1	55*	-4	13	10	-7	-2
Cc1ccc(-n2nc3c(=O)n(CC(=O)NC4CCCCC4)nc(C)c3c2C)cc1	17	1	-3	-2	1	3
CC1=CC(=Nc2c(C)n(C)n(-c3ccccc3)c2=O)C=CC1=O	18	/	12	43*	/	/
C=C(C)COc1ccc2c(C)c(CCC(=O)N3C[C@H]4C[C@@H](C3)c3cccc(=O)n3C4)c(=O)oc2c1	0	-1	25*	13	4	7
Cc1c(CCOC(=O)CC23CC4CC(CC(C)(C4)C2)C3)sc[n+]1CC(=O)c1ccccc1	26	4	1	25	7	8
COc1ccc(NS(=O)(=O)c2ccc(OC)c(NC(=O)CCC3CCCCC3)c2)cc1	-4	-6	29*	22	4	10
O=C(Nc1ccccc1)Nc1ccc(F)c([N+](=O)[O-])c1	15	-1	4	-6	7	4
CCC(=O)c1ccc(OCC(=O)OC(C)C(=O)NCc2ccc3c(c2)OCO3)cc1 (centres undefined)	3	3	9	-1	4	4
CCCn1c(CCNc2nc(-c3ccc(Cl)c([N+](=O)[O-])c3)cs2)nc2cc(Cl)c(Cl)cc21	13	10	10	15	-7	8
N#Cc1c(SCC(=O)Nc2ccccc2C(F)(F)F)sc2c(O)cc(=O)[nH]c12	14	7	27*	4	9	6
O=C(Nc1ccccc1C(=O)N1CCCCCC1)c1cccc([N+](=O)[O-])c1	7	-1	-7	9	1	0
CN(C(=O)COC(=O)c1ccc(Cl)c(S(=O)(=O)NCc2ccccc2)c1)C1CCS(=O)(=O)C1 (centres undefined)	/	5	/	/	1	34*
COc1ccc(N(C)S(=O)(=O)c2cccc(C(=O)N3CCN(S(=O)(=O)c4ccc(C)cc4)CC3)c2)cc1	11	-2	7	10	9	55*
SMILES	PREPL inh	PAFAH2 inh	pPAFAH FP inh	Apaf1 inhib	PAFAH1B3 FP inh	PAFAH1B2 inh
CC(C)CNC(=O)C1Nc2ccccc2C2C=CCC12 (centres undefined)	3	12	9	10	2	1
Cc1oc2ccc(NS(=O)(=O)c3ccccc3)cc2c1C(=O)Nc1ccccc1	-5	1	33*	-3	3	8
CCOC(=O)c1cc(NC(=O)CN2CCCC2)cc(C(=O)OCC)c1	-3	3	5	8	-2	6
CC1(OC(=O)C2CCCC2)C(=O)C=C2C=C(c3ccsc3)N(Cc3ccco3)C=C2C1=O (centres undefined)	17	-2	31*	20	-4	-1
Cc1nnc(N/N=C/c2ccc(O)c([N+](=O)[O-])c2)[nH]c1=O	-8	-6	-2	0	14	4
O=S(=O)(Nc1ccc(Nc2ccccc2)cc1)c1ccc(F)cc1	4	11	26*	17	7	6
COc1cc(CNCCO)cc(Cl)c1OCc1ccc(Cl)cc1Cl	-62	7	28*	24	13	8
O=C(O)CN1C(=O)/C(=C\c2ccccc2OCc2ccc(Cl)cc2Cl)SC1=S	37	29	34*	-4	5	15
CC(C)(CO)CNC(=O)CC1C(=O)NCCN1CC(c1ccccc1)c1ccccc1 (centres undefined)	0	-5	0	5	1	5
Nc1ccc(C(=O)c2cccs2)cc1[N+](=O)[O-]	1	5	0	11	-4	-1
COc1cccc(NC(=O)c2ccccc2F)c1	-1	0	3	-7	0	-6
CC1CC(C)CN(C(=O)Cc2c(C(=O)O)[nH]c3ccc(Cl)cc23)C1 (centres undefined)	10	4	-1	3	1	81*
CN(Cc1ccccc1F)C(=O)CCNC(=O)c1ccc(C(C)(C)C)cc1	7	-3	5	13	1	28*
Cc1ccc2nc(Cl)c(/C=N/Nc3ccc(C(=O)O)cc3)cc2c1	11	-4	30*	-16	10	4
O=C(COC(=O)c1ccccn1)NCc1cccc(Cl)c1	/	6	/	2	3	0
CC(C)NCC#CCOc1ccc(Cl)cc1	-2	7	6	-2	2	30*
O=C(Nc1cccc(S(=O)(=O)N2CCOCC2)c1)c1ccc2ccccc2n1	-4	2	-2	1	-4	-3
NC(=O)Nc1ccc(C(=O)OCC(=O)Nc2sccc2C(N)=O)cc1	/	29	/	4	7	4
COc1cc(SC)ccc1C(=O)OCC(=O)NCCC1=CCCCC1	-6	23	11	18	-1	1
CN(CC(=O)Nc1ccccc1Cl)C(=O)COC(=O)c1ccc([N+](=O)[O-])s1	16	34*	10	12	48*	19

Screening data: PubChem BioAssay, several laboratories
